Our source for the Activity, IC50 and I50 values is ChEMBL document CHEMBL4330063, “New naphthopyran analogues of LY290181 as potential tumor vascular-disrupting agents” (Eur J Med Chem, 2019).

The source made the active and inactive calls. The calls are words filed in the database; no cut-off is given here. A value given as a limit tells only on which side of the number the result lay.

The subject of data set [1] is Chorioallantoic membrane. Briefly: Antiangiogenic activity in Leghorn chicken embryo chorioallantoic membrane assessed as induction of hemorrhages at 2.5 nmol after 24 hrs by light microscopic analysis. The format is functional, tissue-based. The settings on record: Gallus gallus. The essentials: (§1)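 Fertilized chicken eggs, CAM assay. Compound was applied topically into a small silicon foil ring placed on the CAM. The membrane and its extraembryonal blood vessels were monitored over 24 h, with observations at 6 h and 24 h post application.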

Data set [2] has as its system Chorioallantoic membrane. In words: Antiangiogenic activity in Leghorn chicken embryo chorioallantoic membrane assessed as disruption of bigger blood vessels at 2.5 nmol after 6 hrs by light microscopic analysis. The format is functional, tissue-based. The settings on record: Gallus gallus. The essentials:
as §1

Data set [3] has as its system Chorioallantoic membrane. Briefly: Antiangiogenic activity in Leghorn chicken embryo chorioallantoic membrane assessed as induction of corrosion at 2.5 nmol after 24 hrs by light microscopic analysis. Type of data set: functional, tissue-based. The settings on record: Gallus gallus. Put shortly: as §1
Data set [4] has as its system Chorioallantoic membrane. In words: Antiangiogenic activity in Leghorn chicken embryo chorioallantoic membrane assessed as effect on blood vessel length at 2.5 nmol after 6 hrs by light microscopic analysis. Type of data set: functional, tissue-based. The settings on record: Gallus gallus. The essentials:
as §1

Data set [5] relates to Chorioallantoic membrane. Briefly: Antiangiogenic activity in Leghorn chicken embryo chorioallantoic membrane assessed as reduction in blood vessel area at 2.5 nmol after 6 hrs by light microscopic analysis relative to control. Type of data set: functional, tissue-based. The settings on record: Gallus gallus. The essentials:
(§2)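 The CAM assay was run with topical application into a silicon foil ring atop the CAM of fertilized chicken eggs. Area covered by blood vessels was quantified by fractal analysis relative to control.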

Data set [6] deals with 518A2. In words: Antiproliferative activity against human 518A2 cells after 72 hrs by MTT assay. The format is functional, cell-based. The essentials:
(§3)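 MTT read-out after 72 h of continuous exposure. Viability is expressed as percentage of viable cells relative to untreated controls. IC50 comes from dose-response curves. Values are means±SD of four independent experiments (two for some entries). DMSO was below 1%, with vehicle controls at equal DMSO. Precipitation was excluded spectrometrically and microscopically.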
Background: Formazan colour is commonly taken as a measure of viable cells.

Data set [7] relates to HT-29. Briefly: Antiproliferative activity against human HT-29 cells after 72 hrs by MTT assay. The settings on record: HT-29, 72 h. Type of data set: functional, cell-based. Put shortly:
as §3

In data set [8] the test system is A2780. Briefly: Antiproliferative activity against human A2780 cells after 72 hrs by SRB assay. Type of data set: functional, cell-based. The settings on record: A2780, 72 h. The essentials: (§4)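 Ovarian A2780 and cisplatin-resistant A2780cis cells were exposed for 72 h and stained with SRB. IC50 comes from dose-response curves, as means±SD of three independent experiments. Final DMSO was below 1%, with matched vehicle controls.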

A short description of data set [9]: Antiproliferative activity against human A2780cis cells after 72 hrs by SRB assay. Type of data set: functional, cell-based. Put shortly:
as §4

The subject of data set [10] is DLD-1. Briefly: Antiproliferative activity against human DLD1 cells after 72 hrs by MTT assay. Type of data set: functional, cell-based. The settings on record: DLD-1, 72 h. Put shortly:
as §3

Data set [11] deals with EA.hy 926. Briefly: Antiproliferative activity against human EAhy926 cells after 72 hrs by MTT assay. The format is functional, cell-based. The settings on record: EA.hy 926, 72 h. The essentials:
as §3

Data set [12] deals with PANC-1. In words: Antiproliferative activity against human PANC1 cells after 72 hrs by MTT assay. The format is functional, cell-based. The settings on record: PANC-1, 72 h. The essentials: as §3
Data set [13] has as its system HCT-116. Briefly: Antiproliferative activity against human HCT116 cells after 72 hrs by MTT assay. The format is functional, cell-based. The settings on record: HCT-116, 72 h. Put shortly:
as §3

Data set [14] in a line: Antiproliferative activity against human KB-V1/Vbl cells after 72 hrs by MTT assay. Type of data set: functional, cell-based. The essentials:
as §3

A short description of data set [15]: Antiproliferative activity against human MCF7/Topo cells after 72 hrs by MTT assay. Type of data set: functional, cell-based. The essentials: as §3
Data set [16] relates to EA.hy 926. Briefly: Antiangiogenic activity against human EAhy926 cells assessed as inhibition of tube formation on matrigel at 100 nM after 24 hrs by light microscopic analysis. Type of data set: functional, cell-based. Put shortly:
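Ea.Hy926 endothelial hybrid cells were seeded on matrigel with compound and examined for tubular/cord-like network formation versus untreated controls. Viability under the same conditions was checked in parallel by MTT to exclude cytotoxic effects.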

Data set [17] deals with EA.hy 926. Briefly: Cytotoxicity against human EAhy926 cells at 100 nM after 24 hrs by MTT assay relative to control. The format is cell-based. The settings on record: ea.hy 926, 24 h, 0.1 µM.
The subject of data set [18] is HT-29. In words: Cell cycle arrest in human HT-29 cells assessed as accumulation of cells at sub G1 phase at 100 nM after 24 hrs by propidium iodide staining-based flow cytometric analysis (reference value: 1.2 +/- 0.3%). The format is functional. In general terms: A flow cytometer gives signals particle by particle.
Data set [19] deals with HT-29. Briefly: Cell cycle arrest in human HT-29 cells assessed as accumulation of cells at sub G1 phase at 250 nM after 24 hrs by propidium iodide staining-based flow cytometric analysis (reference value: 1.2 +/- 0.3%). Type of data set: functional.
Data set [20] concerns HT-29. In words: Cell cycle arrest in human HT-29 cells assessed as accumulation of cells at sub G1 phase at 350 nM after 24 hrs by propidium iodide staining-based flow cytometric analysis (reference value: 1.2 +/- 0.3%). Type of data set: functional.
Data set [21] relates to HT-29. In words: Cell cycle arrest in human HT-29 cells assessed as accumulation of cells at G1 phase at 100 nM after 24 hrs by propidium iodide staining-based flow cytometric analysis (reference value: 75.1 +/- 1.1%). Type of data set: functional.
The subject of data set [22] is HT-29. Briefly: Cell cycle arrest in human HT-29 cells assessed as accumulation of cells at G1 phase at 250 nM after 24 hrs by propidium iodide staining-based flow cytometric analysis (reference value: 75.1 +/- 1.1%). The format is functional.
The subject of data set [23] is HT-29. In words: Cell cycle arrest in human HT-29 cells assessed as accumulation of cells at G1 phase at 350 nM after 24 hrs by propidium iodide staining-based flow cytometric analysis (reference value: 75.1 +/- 1.1%). Type of data set: functional.
Data set [24] relates to HT-29. Briefly: Cell cycle arrest in human HT-29 cells assessed as accumulation of cells at S phase at 100 nM after 24 hrs by propidium iodide staining-based flow cytometric analysis (reference value: 12.3 +/- 0.4%). Type of data set: functional.
Data set [25] concerns HT-29. Briefly: Cell cycle arrest in human HT-29 cells assessed as accumulation of cells at S phase at 250 nM after 24 hrs by propidium iodide staining-based flow cytometric analysis (reference value: 12.3 +/- 0.4%). The format is functional.
The subject of data set [26] is HT-29. Briefly: Cell cycle arrest in human HT-29 cells assessed as accumulation of cells at S phase at 350 nM after 24 hrs by propidium iodide staining-based flow cytometric analysis (reference value: 12.3 +/- 0.4%). The format is functional.
The subject of data set [27] is HT-29. In words: Cell cycle arrest in human HT-29 cells assessed as accumulation of cells at G2/M phase at 100 nM after 24 hrs by propidium iodide staining-based flow cytometric analysis (reference value: 11.4 +/- 1.4%). The format is functional.
In data set [28] the test system is HT-29. In words: Cell cycle arrest in human HT-29 cells assessed as accumulation of cells at G2/M phase at 250 nM after 24 hrs by propidium iodide staining-based flow cytometric analysis (reference value: 11.4 +/- 1.4%). Type of data set: functional.
The subject of data set [29] is HT-29. In words: Cell cycle arrest in human HT-29 cells assessed as accumulation of cells at G2/M phase at 350 nM after 24 hrs by propidium iodide staining-based flow cytometric analysis (reference value: 11.4 +/- 1.4%). The format is functional.
In data set [30] the test system is 518A2. In words: Induction of apoptosis in human 518A2 cells at 100 nM after 24 hrs by TUNEL assay relative to control. Type of data set: functional.
Data set [31] addresses Tubulin (Homo sapiens) (UniProt P68371+Q9H4B7+P0DPH7+P68366+Q13509+Q71U36+P04350+Q3ZCM7+P07437+P68363+Q9BQE3+Q6PEY2+Q13885+Q9BVA1+Q9BUF5). Briefly: Induction of microtubule disruption in human 518A2 cells at 100 nM after 3 hrs by DAPI staining-based fluorescence microscopic analysis. Type of data set: cell-based. Put shortly:
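Microtubule organization in 518A2 melanoma cells was checked by tubulin immunofluorescence staining after 3 h exposure to 100 nM, with DAPI as the nuclear counterstain. Images come from two independent experiments.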

In data set [32] the target is Tubulin (Sus scrofa, UniProt P02554+P02550). Briefly: Inhibition of porcine brain tubulin polymerization after 2 hrs.
Data set [33] deals with 518A2. Briefly: Effect on F-actin in human 518A2 cells assessed as thick stress fibers formation at 100 nM after 3 hrs by DAPI staining-based fluorescence microscopic analysis. Type of data set: cell-based. The essentials: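 518A2 melanoma cells were treated with 100 nM for 3 h. Filamentous actin was fluorescence-labelled, nuclei were counterstained with DAPI, and the cells were imaged by fluorescence microscopy. Images come from two independent experiments.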

Data set [34] deals with 518A2. Briefly: Antimigratory activity against human 518A2 cells at 50 nM after 48 hrs by wound healing assay. The format is functional, cell-based.
For data set [35], the system named is Chorioallantoic membrane. In words: Antiangiogenic activity in Leghorn chicken embryo chorioallantoic membrane assessed as induction of hemorrhages at 5 nmol after 6 hrs by light microscopic analysis. The format is functional, tissue-based. The settings on record: Gallus gallus. The essentials:
as §1

For data set [36], the system named is Chorioallantoic membrane. Briefly: Antiangiogenic activity in Leghorn chicken embryo chorioallantoic membrane assessed as reduction in blood vessel area at 5 nmol after 6 hrs by light microscopic analysis relative to control. More on the design: scale not given: the % may be the effect or the level left. The format is functional, tissue-based. The settings on record: Gallus gallus. The essentials:
as §2

Data set [37] concerns Chorioallantoic membrane. In words: Antiangiogenic activity in Leghorn chicken embryo chorioallantoic membrane assessed as effect on blood vessel length at 5 nmol after 6 hrs by light microscopic analysis. The settings on record: Gallus gallus. The format is functional, tissue-based. The essentials:
as §1

Data set [38] relates to 518A2. Briefly: Induction of apoptosis in human 518A2 cells assessed as accumulation at subG1 phase. Type of data set: functional, cell-based.
Data set [39] concerns 518A2. In words: Induction of cell cycle arrest in human 518A2 cells. The format is functional, cell-based.
The test system of data set [40] is HT-29. Briefly: Cell cycle arrest in human HT-29 cells assessed as accumulation of cells at G2/M phase after 24 hrs by propidium iodide staining-based flow cytometric analysis. Type of data set: functional.
The subject of data set [41] is Chorioallantoic membrane. Briefly: Antiangiogenic activity in Leghorn chicken embryo chorioallantoic membrane assessed as reduction in size of main blood vessels at 5 nmol after 6 hrs by light microscopic analysis. Type of data set: functional, tissue-based. The settings on record: Gallus gallus. Put shortly:
as §1

The test system of data set [42] is Chorioallantoic membrane. Briefly: Antiangiogenic activity in Leghorn chicken embryo chorioallantoic membrane assessed as induction of contraction at 5 nmol after 6 to 24 hrs by light microscopic analysis. The settings on record: Gallus gallus. The format is functional, tissue-based. Put shortly: as §1
Data set [43] relates to Chorioallantoic membrane. In words: Antiangiogenic activity in Leghorn chicken embryo chorioallantoic membrane assessed as induction of irritation at 5 nmol after 6 to 24 hrs by light microscopic analysis. Type of data set: functional, tissue-based. The settings on record: Gallus gallus. The essentials:
as §1

A short description of data set [44]: Toxicity in human A2780 cells xenografted nude mouse at 30 mg/kg administered on every other day and measured after 24 hrs. The format is organism-based. The settings on record: in vivo. In general terms: A xenograft is tissue or cells of one species grown in another, often human tumour cells in immunodeficient mice.

Consider `COc1ccc(/C=C\c2cc(OC)c(OC)c(OC)c2)cc1O`, for which the outcome in [1], in data set [2], in data set [3], in data set [4] and in data set [5] was Active.
In the case of `COc1c(Br)cc(C2C(C#N)=C(N)Oc3c2ccc2ccccc32)cc1Br` (stereo not given), the Activity result in data set [6] was “Dose-dependent effect”; in data set [17], > 68%; in data set [18], 2.7%; in data set [19], 4.4%; in [20], 5.3%; in [21], 51.8%. Moreover, the Activity is 26.8% in data set [22]; 19.9% in [23]; 19.4% in [24]; 13.9% in [25]; 10.6% in data set [26]; 26.1% in [27]. Moreover, the Activity is 55% in data set [28]; 64.3% in data set [29]; 46.5% in [30]; 45% in data set [36]; “Dose-dependent effect” in [40]; “Toxic” in [44]. Moreover, the IC50 in [6] (518A2, 72 h) stood at 24.4 nM; in [7], 52.1 nM; in data set [8], 12.1 nM; in data set [9], 15.8 nM; in data set [10], 39.5 nM; in data set [11] it was 15.9 nM. The IC50 in data set [12] was found to be 14.7 nM; in [13], 19.1 nM; in data set [14] it was 33.4 nM; in data set [15], 24.8 nM. For the same compound, the outcome in data set [16], in [31], in [33], in data set [34], in data set [37] and in [38] was Active. The result in data set [41], in data set [42] and in data set [43] was Active. This compound had an I50 in data set [32] of 13 µM. Moreover, the outcome in [35] and in data set [39] was inactive.

As usually defined, the IC50 is the concentration at which inhibition is half-maximal.
